According to ChEMBL document CHEMBL1926565, “Synthesis, antiproliferative activities and telomerase inhibition evaluation of novel asymmetrical 1,2-disubstituted amidoanthraquinone derivatives” (Eur J Med Chem, 2012):
The source made the active and inactive calls. No cut-off for these calls is given here.

What was measured:
SR = assay: Cytotoxicity against human SR cells assessed as cellular growth at 10 uM; format: functional
NCI/ADR-RES = assay: Cytotoxicity against human NCI/ADR-RES cells assessed as cellular growth at 10 uM; format: functional
How it was run: (§1)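 Single-dose screen run by the NCI across its 60-human-tumour-cell-line panel; growth recorded for each cell line.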

SW-620 = assay: Cytotoxicity against human SW620 cells assessed as cellular growth at 10 uM; format: functional
[1] = Growth of human H1299 cells at 10 uM after 48 hrs by MTT assay; details: NCI-H1299, 48 h
PC-3 [2] = assay: Cytotoxicity against human PC3 cells after 48 hrs by SRB assay; format: functional, cell-based; details: PC-3, 48 h
How it was run: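 PC-3 cells grown in RPMI1640 with 10% FBS at 37 °C, 5% CO₂. Seeded in medium with 5% FBS; after 24 h, one plate fixed with 10% TCA as T₀. Compound or 0.1% DMSO vehicle added for 48 h, then TCA fixation and 0.4% SRB in 1% acetic acid. Dye solubilized in 10 mM Trizma base, absorbance read at 515 nm. IC50 is the concentration giving 50% reduction of the protein gain in controls.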

DU-145 = assay: Cytotoxicity against human DU145 cells assessed as cellular growth at 10 uM; format: functional; how it was run: as §1
CAKI-1 = assay: Cytotoxicity against human Caki1 cells assessed as cellular growth at 10 uM; format: functional; how it was run: as §1
SN12C = assay: Cytotoxicity against human SN12C cells assessed as cellular growth at 10 uM; format: functional
HCT-15 = assay: Cytotoxicity against human HCT15 cells assessed as cellular growth at 10 uM; format: functional; how it was run: as §1
UACC-257 = assay: Cytotoxicity against human UACC257 cells assessed as cellular growth at 10 uM; format: functional
K562 = assay: Cytotoxicity against human K562 cells assessed as cellular growth at 10 uM; format: functional; how it was run: as §1
SF-539 = assay: Cytotoxicity against human SF539 cells assessed as cellular growth at 10 uM; format: functional; how it was run: as §1
A549 = assay: Cytotoxicity against human A549 cells assessed as cellular growth at 10 uM; format: functional; how it was run: as §1
SNB-19 = assay: Cytotoxicity against human SNB19 cells assessed as cellular growth at 10 uM; format: functional
HCT-116 = assay: Cytotoxicity against human HCT116 cells assessed as cellular growth at 10 uM; format: functional; how it was run: as §1
[3] = Growth of human H1299 cells at 1 uM after 48 hrs by MTT assay; details: NCI-H1299, 48 h
HT-29 = assay: Cytotoxicity against human HT-29 cells assessed as cellular growth at 10 uM; format: functional; how it was run: as §1
KM12 = assay: Cytotoxicity against human KM12 cells assessed as cellular growth at 10 uM; format: functional; how it was run: as §1
SK-OV-3 = assay: Cytotoxicity against human SKOV3 cells assessed as cellular growth at 10 uM; format: functional
SNB-75 = assay: Cytotoxicity against human SNB75 cells assessed as cellular growth at 10 uM; format: functional
SK-MEL-28 = assay: Cytotoxicity against human SK-MEL-28 cells assessed as cellular growth at 10 uM; format: functional; how it was run: as §1
MCF7 = assay: Cytotoxicity against human MCF7 cells assessed as cellular growth at 10 uM; format: functional; how it was run: as §1
OVCAR-8 = assay: Cytotoxicity against human OVCAR8 cells assessed as cellular growth at 10 uM; format: functional; how it was run: as §1
OVCAR-3 = assay: Cytotoxicity against human OVCAR3 cells assessed as cellular growth at 10 uM; format: functional; how it was run: as §1
LOX IMVI = assay: Cytotoxicity against human LOXIMVI cells assessed as cellular growth at 10 uM; format: functional; how it was run: as §1
SF-268 = assay: Cytotoxicity against human SF268 cells assessed as cellular growth at 10 uM; format: functional; how it was run: as §1
CCRF-CEM = assay: Cytotoxicity against human CCRF-CEM cells assessed as cellular growth at 10 uM; format: functional; how it was run: as §1
[4] = biological target: Telomerase reverse transcriptase (Homo sapiens) (UniProt O14746); assay: Inhibition of telomerase activity in human H1299 cell free extract at 10 uM by modified TRAP assay
Sequence of Telomerase reverse transcriptase (Homo sapiens) (O14746 whole entry): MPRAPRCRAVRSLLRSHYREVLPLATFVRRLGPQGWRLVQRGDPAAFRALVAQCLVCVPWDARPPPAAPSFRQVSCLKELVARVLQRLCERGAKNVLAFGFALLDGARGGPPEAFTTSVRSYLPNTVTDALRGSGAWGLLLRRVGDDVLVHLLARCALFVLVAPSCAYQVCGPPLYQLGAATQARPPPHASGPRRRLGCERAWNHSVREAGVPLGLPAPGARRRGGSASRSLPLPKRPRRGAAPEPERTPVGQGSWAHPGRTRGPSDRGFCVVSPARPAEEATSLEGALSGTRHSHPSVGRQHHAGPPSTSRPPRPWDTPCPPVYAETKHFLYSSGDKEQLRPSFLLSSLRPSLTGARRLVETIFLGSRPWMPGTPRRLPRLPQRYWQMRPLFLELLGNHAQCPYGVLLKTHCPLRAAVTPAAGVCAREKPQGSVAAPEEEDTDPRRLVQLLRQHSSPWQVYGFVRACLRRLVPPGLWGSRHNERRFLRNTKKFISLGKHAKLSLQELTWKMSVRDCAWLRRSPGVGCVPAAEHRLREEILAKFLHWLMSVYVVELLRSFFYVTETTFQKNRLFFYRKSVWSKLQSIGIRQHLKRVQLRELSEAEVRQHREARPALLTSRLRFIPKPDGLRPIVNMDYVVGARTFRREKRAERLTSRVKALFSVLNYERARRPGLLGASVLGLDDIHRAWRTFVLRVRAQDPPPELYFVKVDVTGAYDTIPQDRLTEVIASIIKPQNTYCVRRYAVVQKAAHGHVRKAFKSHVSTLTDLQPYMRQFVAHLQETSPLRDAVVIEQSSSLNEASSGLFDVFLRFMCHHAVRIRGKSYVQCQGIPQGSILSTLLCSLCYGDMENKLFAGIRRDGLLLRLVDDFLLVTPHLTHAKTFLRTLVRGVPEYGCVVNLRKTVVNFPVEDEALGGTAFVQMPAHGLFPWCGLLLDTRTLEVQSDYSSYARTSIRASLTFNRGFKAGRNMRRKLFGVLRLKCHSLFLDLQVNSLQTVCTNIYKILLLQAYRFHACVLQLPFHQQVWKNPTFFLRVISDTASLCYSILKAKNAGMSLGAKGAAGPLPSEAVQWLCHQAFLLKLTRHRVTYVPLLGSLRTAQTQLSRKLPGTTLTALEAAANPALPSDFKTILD
How it was run: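 TRAP assay using total cell lysate from H1299 lung cancer cells as the telomerase source, with protein measured against BSA standards. Compounds tested at 10 µM. Controls were lysate without inhibitor (positive) and RNase A-treated extract without inhibitor (negative).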

HCC 2998 = assay: Cytotoxicity against human HCC2998 cells assessed as cellular growth at 10 uM; format: functional; how it was run: as §1
M14 = assay: Cytotoxicity against human M14 cells assessed as cellular growth at 10 uM; format: functional; how it was run: as §1
[5] = Growth of human H1299 cells at 100 uM 48 hrs by MTT assay; details: NCI-H1299, 48 h
SK-MEL-2 = assay: Cytotoxicity against human SK-MEL-2 cells assessed as cellular growth at 10 uM; format: functional; how it was run: as §1
NCI-H522 = assay: Cytotoxicity against human NCI-H522 cells assessed as cellular growth at 10 uM; format: functional; how it was run: as §1
IGROV-1 = assay: Cytotoxicity against human IGROV1 cells assessed as cellular growth at 10 uM; format: functional; how it was run: as §1
A498 = assay: Cytotoxicity against human A498 cells assessed as cellular growth at 10 uM; format: functional; how it was run: as §1
OVCAR-5 = assay: Cytotoxicity against human OVCAR5 cells assessed as cellular growth at 10 uM; format: functional; how it was run: as §1
SK-MEL-5 = assay: Cytotoxicity against human SK-MEL-5 cells assessed as cellular growth at 10 uM; format: functional
SF-295 = assay: Cytotoxicity against human SF295 cells assessed as cellular growth at 10 uM; format: functional; how it was run: as §1
UO-31 = assay: Cytotoxicity against human UO31 cells assessed as cellular growth at 10 uM; format: functional
NCI-H226 = assay: Cytotoxicity against human NCI-H226 cells assessed as cellular growth at 10 uM; format: functional; how it was run: as §1
BT-549 = assay: Cytotoxicity against human BT549 cells assessed as cellular growth at 10 uM; format: functional; how it was run: as §1
PC-3 [6] = assay: Cytotoxicity against human PC3 cells assessed as cellular growth at 10 uM; format: functional; how it was run: as §1
T47D = assay: Cytotoxicity against human T47D cells assessed as cellular growth at 10 uM; format: functional
[7] = Cytotoxicity against human Hs 578T cells assessed as cellular growth at 10 uM; format: functional; how it was run: as §1
RXF 393 = assay: Cytotoxicity against human RXF393 cells assessed as cellular growth at 10 uM; format: functional; how it was run: as §1
NCI-H322M = assay: Cytotoxicity against human NCI-H322M cells assessed as cellular growth at 10 uM; format: functional; how it was run: as §1
Malme-3M = assay: Cytotoxicity against human MALME-3M cells assessed as cellular growth at 10 uM; format: functional; how it was run: as §1
MDA-MB-435 = assay: Cytotoxicity against human MDA-MB-435 cells assessed as cellular growth at 10 uM; format: functional; how it was run: as §1
MDA-MB-468 = assay: Cytotoxicity against human MDA-MB-468 cells assessed as cellular growth at 10 uM; format: functional; how it was run: as §1
[8] = biological target: Telomerase reverse transcriptase (Homo sapiens) (UniProt O14746); assay: Residual activity of human TERT in H1299 cells at 10 uM after 24 hrs by SEAP reporter gene assay

Cc1ccc(C(=O)Nc2c(NC(=O)CN3CCN(C)CC3)ccc3c2C(=O)c2ccccc2C3=O)cc1
Activity (SR): -43.7%
Activity (NCI/ADR-RES): 66.74%
Activity (SW-620): 39.17%
growth, % of control at 10 µM [1]: 13%
IC50 (PC-3 [2]): 3.46 µM
Activity (DU-145): 82.12%
Activity (CAKI-1): 69.76%
Activity (SN12C): 63.31%
Activity (HCT-15): 27.47%
Activity (UACC-257): -50.95%
Activity (K562): -4.52%
Activity (SF-539): 62.68%
Activity (A549): 83.89%
Activity (SNB-19): 68.75%
Activity (HCT-116): 8.37%
growth, % of control at 1 µM [3]: 77%
Activity (HT-29): 3.69%
Activity (KM12): 44.05%
Activity (SK-OV-3): 108.91%
Activity (SNB-75): 82.17%
Activity (SK-MEL-28): -57.56%
Activity (MCF7): 31.79%
Activity (OVCAR-8): 46.43%
Activity (OVCAR-3): -6.15%
Activity (LOX IMVI): 1.24%
Activity (SF-268): 59.11%
Activity (CCRF-CEM): 61.06%
inhibition [4]: inactive
Activity (HCC 2998): 28.97%
Activity (M14): -60.04%
growth, % of control at 100 µM [5]: 3%
Activity (SK-MEL-2): 123.64%
Activity (NCI-H522): 88.21%
Activity (IGROV-1): 112.2%
Activity (A498): 67.36%
Activity (OVCAR-5): 106.66%
Activity (SK-MEL-5): 41.3%
Activity (SF-295): 89.86%
Activity (UO-31): 70.66%
Activity (NCI-H226): 93.87%
Activity (BT-549): 91.88%
Activity (PC-3 [6]): 84.75%
Activity (T47D): 52.62%
Activity [7]: 87.29%
Activity (RXF 393): 68.84%
Activity (NCI-H322M): 72.6%
Activity (Malme-3M): 10.84%
Activity (MDA-MB-435): 11.15%
Activity (MDA-MB-468): 7.43%
residual activity [8]: 29%
